Test results taken from ChEMBL document CHEMBL1133172, “Discovery of orally active nonpeptide vitronectin receptor antagonists based on a 2-benzazepine Gly-Asp mimetic” (J Med Chem, 2000).
pIC50, pKi: −log10 of the molar value.

Experiments:
[1] = Plasma clearance in rat; type: ADME, organism-based
In short: (§1)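 Rats; plasma concentration–time data of test compound from two to three separate animals, analysed noncompartmentally for half-life and clearance.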

[2] = Half life period in rat; type: ADME, organism-based; settings: in vivo; in short: as §1
Integrin alpha-V/beta-3 [3] = biological target: T1, Integrin alpha-V/beta-3 (Homo sapiens, UniProt P05106+P06756); assay: HEK cell adhesion mediated by alpha v beta 3 integrin; type: functional, cell-based, HEK293
T1 sequence (P05106 27-788 limits assumed): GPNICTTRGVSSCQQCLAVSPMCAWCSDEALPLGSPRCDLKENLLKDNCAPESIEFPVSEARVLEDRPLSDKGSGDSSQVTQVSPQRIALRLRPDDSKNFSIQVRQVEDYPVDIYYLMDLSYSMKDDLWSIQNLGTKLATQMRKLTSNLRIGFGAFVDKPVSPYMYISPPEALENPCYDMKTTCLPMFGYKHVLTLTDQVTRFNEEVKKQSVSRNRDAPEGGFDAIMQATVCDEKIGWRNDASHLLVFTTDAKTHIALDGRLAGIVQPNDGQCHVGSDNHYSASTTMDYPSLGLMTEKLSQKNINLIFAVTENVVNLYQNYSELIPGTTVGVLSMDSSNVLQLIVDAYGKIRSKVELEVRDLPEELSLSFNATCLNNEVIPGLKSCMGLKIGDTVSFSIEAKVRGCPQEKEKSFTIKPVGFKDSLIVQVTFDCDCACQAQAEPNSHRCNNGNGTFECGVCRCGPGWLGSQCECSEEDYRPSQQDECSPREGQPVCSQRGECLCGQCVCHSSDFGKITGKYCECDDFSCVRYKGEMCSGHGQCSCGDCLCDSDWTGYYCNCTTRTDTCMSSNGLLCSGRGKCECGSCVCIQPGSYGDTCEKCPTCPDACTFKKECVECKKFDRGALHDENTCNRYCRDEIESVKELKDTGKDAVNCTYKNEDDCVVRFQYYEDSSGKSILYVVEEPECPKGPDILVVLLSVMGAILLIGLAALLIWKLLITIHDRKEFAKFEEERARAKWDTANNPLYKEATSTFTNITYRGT
T1 sequence (P06756 31-889 limits assumed): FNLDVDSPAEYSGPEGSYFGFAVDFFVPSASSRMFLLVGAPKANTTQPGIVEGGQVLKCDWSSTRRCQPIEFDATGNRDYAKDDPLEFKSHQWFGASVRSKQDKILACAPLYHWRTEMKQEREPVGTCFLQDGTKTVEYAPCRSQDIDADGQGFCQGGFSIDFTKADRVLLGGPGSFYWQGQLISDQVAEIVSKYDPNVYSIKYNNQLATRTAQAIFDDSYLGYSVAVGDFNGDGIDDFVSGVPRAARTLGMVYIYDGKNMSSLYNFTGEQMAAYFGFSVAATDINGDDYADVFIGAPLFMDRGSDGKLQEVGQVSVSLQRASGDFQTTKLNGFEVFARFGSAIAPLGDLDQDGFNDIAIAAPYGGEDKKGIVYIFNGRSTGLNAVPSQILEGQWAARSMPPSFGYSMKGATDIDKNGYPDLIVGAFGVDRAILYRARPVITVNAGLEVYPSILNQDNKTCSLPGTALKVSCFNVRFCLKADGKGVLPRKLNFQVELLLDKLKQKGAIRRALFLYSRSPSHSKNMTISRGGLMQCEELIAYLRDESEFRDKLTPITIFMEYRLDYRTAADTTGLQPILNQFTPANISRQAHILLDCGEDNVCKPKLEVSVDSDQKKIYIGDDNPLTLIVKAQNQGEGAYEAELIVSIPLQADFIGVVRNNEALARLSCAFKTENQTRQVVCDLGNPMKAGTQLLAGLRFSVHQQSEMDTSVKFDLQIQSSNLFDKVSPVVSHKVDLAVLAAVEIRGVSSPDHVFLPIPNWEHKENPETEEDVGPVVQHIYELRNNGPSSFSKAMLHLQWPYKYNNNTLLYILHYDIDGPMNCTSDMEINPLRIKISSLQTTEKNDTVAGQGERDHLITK
T1 sequence (P06756 891-1048 limits assumed): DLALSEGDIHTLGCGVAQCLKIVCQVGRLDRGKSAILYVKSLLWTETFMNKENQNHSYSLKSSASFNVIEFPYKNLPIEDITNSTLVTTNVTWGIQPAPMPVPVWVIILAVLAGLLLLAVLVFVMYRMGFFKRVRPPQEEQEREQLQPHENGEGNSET
In short: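 HEK 293 cells transfected with human αvβ3; inhibition of their adhesion to purified human vitronectin measured. IC50 as the mean of two experiments run in triplicate, with an internal standard.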

Integrin alpha-V/beta-3 [4] = biological target: T1, Integrin alpha-V/beta-3; assay: Binding affinity for Vitronectin receptor (alpha V beta 3); type: protein-complex assay
In short: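 Competition binding to human αvβ3 with displacement of 3H-SK&F 107260; Ki from the mean of two to three separate experiments.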

[5] = biological target: Integrin alpha-IIb/beta-3 (Homo sapiens, UniProt P05106+P08514); assay: Binding affinity for alpha IIb beta-3 integrin; type: protein-complex assay
Sequence of Integrin alpha-IIb/beta-3 (P05106 27-788 limits assumed): as the sequence (P05106 27-788 limits assumed) above
Sequence of Integrin alpha-IIb/beta-3 (P08514 32-887 limits assumed): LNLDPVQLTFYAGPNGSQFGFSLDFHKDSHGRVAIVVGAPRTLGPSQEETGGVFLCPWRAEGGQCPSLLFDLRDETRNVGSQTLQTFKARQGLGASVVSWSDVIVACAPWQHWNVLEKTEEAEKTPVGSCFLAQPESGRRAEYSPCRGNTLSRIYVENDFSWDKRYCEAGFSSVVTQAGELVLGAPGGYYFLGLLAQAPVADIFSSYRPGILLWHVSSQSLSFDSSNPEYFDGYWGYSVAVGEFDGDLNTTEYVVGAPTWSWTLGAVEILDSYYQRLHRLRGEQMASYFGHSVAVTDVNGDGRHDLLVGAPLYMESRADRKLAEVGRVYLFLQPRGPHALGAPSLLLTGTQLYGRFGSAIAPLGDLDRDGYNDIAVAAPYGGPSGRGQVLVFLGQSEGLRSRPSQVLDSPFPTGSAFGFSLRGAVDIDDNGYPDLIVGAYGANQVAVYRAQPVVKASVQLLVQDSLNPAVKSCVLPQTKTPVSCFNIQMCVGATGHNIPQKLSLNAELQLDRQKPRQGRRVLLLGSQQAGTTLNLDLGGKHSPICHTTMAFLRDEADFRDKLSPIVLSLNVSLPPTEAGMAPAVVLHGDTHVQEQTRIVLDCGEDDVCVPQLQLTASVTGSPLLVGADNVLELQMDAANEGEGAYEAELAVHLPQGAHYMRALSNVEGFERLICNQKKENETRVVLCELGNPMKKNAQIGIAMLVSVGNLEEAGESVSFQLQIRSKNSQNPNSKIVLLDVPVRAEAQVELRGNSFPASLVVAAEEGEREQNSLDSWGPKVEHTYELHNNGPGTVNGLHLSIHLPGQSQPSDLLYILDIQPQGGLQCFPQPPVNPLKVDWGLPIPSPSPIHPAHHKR
Sequence of Integrin alpha-IIb/beta-3 (P08514 891-1039 limits assumed): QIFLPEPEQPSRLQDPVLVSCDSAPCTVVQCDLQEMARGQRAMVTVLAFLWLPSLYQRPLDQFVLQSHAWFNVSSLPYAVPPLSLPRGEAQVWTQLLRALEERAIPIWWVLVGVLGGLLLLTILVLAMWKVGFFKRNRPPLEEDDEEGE
In short: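 Human αIIbβ3 competition binding, 3H-SK&F 107260 as the displaced radioligand; Ki averaged over two to three separate experiments.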

[6] = Oral bioavailability in rat; type: ADME, organism-based; settings: in vivo
In short: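 Rat iv and po dosing; plasma concentration–time data from two to three animals; oral bioavailability calculated from dose-normalized iv and po AUC values.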

## O=C(O)C[C@@H]1Cc2ccc(OCCCNc3ccccn3)cc2Cc2ccccc21
[1]
  clearance: 4 mL/min/kg
[2]
  half-life: 192 min

## CN1Cc2cc(OCCCNc3ccccn3)ccc2CC(CC(=O)O)C1=O (stereo unspecified)
Integrin alpha-V/beta-3 [3]
  pIC50: 7.12
[1]
  clearance: 50 mL/min/kg
[2]
  half-life: 16 min
Integrin alpha-V/beta-3 [4]
  pKi: 8.72
[5]
  pKi: 4.52
[6]
  bioavailability: 9%

## O=C(O)CC1Cc2ccc(OCCCNc3ccccn3)cc2CN(CC(F)(F)F)C1=O (stereo unspecified)
Integrin alpha-V/beta-3 [3]
  pIC50: 7.28
[1]
  clearance: 63 mL/min/kg
[2]
  half-life: 25 min
Integrin alpha-V/beta-3 [4]
  pKi: 8.89
[5]
  pKi: 5.05
[6]
  bioavailability: 19%

## O=C(O)C[C@H]1Cc2ccc(OCCCNc3ccccn3)cc2CN(CC(F)(F)F)C1=O
Integrin alpha-V/beta-3 [3]
  pIC50: 6.41
[1]
  clearance: 60 mL/min/kg
[2]
  half-life: 19 min
Integrin alpha-V/beta-3 [4]
  pKi: 7.70
[6]
  bioavailability: 4%

## CNc1cccc(CCOc2ccc3c(c2)CN(CC(F)(F)F)C(=O)[C@H](CC(=O)O)C3)n1
Integrin alpha-V/beta-3 [3]
  pIC50: 8.52
[1]
  clearance: 25 mL/min/kg
[2]
  half-life: 53 min
Integrin alpha-V/beta-3 [4]
  pKi: 8.92
[5]
  pKi: 5.42
[6]
  bioavailability: 72%

## O=C(O)C[C@@H]1Cc2ccc(OCCCNc3ccccn3)cc2CN(CC(F)(F)F)C1=O
Integrin alpha-V/beta-3 [3]
  pIC50: 7.92
[1]
  clearance: 16 mL/min/kg
[2]
  half-life: 360 min
Integrin alpha-V/beta-3 [4]
  pKi: 9.05
[5]
  pKi: 5.48
[6]
  bioavailability: 34%
